Assay results as given in ChEMBL document CHEMBL3739360, “Indoline Amide Glucosides from Portulaca oleracea: Isolation, Structure, and DPPH Radical Scavenging Activity” (J Nat Prod, 2015).

What was measured:
[1] = Antioxidant activity assessed as DPPH radical scavenging activity after 30 mins by plate reader analysis; assay type: physicochemical; settings: for Activity: 0.5 h
Outline: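 DPPH radical (150 μM in MeOH, 180 μL) mixed with 20 μL compound in water (solutions 62.5–1000 μM); 30 min, room temperature, dark; absorbance 490 nm. Sample-only blanks in MeOH; water+DPPH and water+MeOH references. Vitamin C as positive control. Scavenging % from corrected absorbances; EC50 by nonlinear regression; triplicate, mean ± SD.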

[2] = Potency index, ratio of vitamin C EC50 to compound EC50 for DPPH radical scavenging activity

**Q.** For `COc1cc(/C=C/C(=O)O[C@H]2[C@H](OC[C@H]3O[C@@H](Oc4cc5c(cc4O)C[C@@H](C(=O)O)N5C(=O)/C=C/c4ccc(O)c(OC)c4)[C@H](O)[C@@H](O)[C@@H]3O)O[C@H](CO)[C@@H](O)[C@@H]2O)ccc1O`, which EC50 [1] is on record?
**A.** 27.6 µM

**Q.** And the Activity [1]?
**A.** Dose-dependent effect

**Q.** Which EC50 [1] does the source give for `COc1cc(/C=C/C(=O)N2c3cc(O[C@@H]4O[C@H](CO[C@@H]5O[C@H](CO)[C@@H](O)[C@H](O)[C@H]5O)[C@@H](O)[C@H](O)[C@H]4O)c(O)cc3C[C@H]2C(=O)O)ccc1O` here?
**A.** 40.1 µM

**Q.** And the Activity [1]?
**A.** Dose-dependent effect

**Q.** What does the source list for `O=C(O)[C@@H]1Cc2cc(O)c(O[C@@H]3O[C@H](CO[C@@H]4O[C@H](CO)[C@@H](O)[C@H](O)[C@H]4O)[C@@H](O)[C@H](O)[C@H]3O)cc2N1C(=O)/C=C/c1ccc(O)cc1`?
**A.** EC50 [1]: 42.9 µM; Activity [1]: Dose-dependent effect

**Q.** With `O=C(/C=C/c1ccc(O)c(O)c1)O[C@H]1[C@H](OC[C@H]2O[C@@H](Oc3cc4c(cc3O)C[C@@H](C(=O)O)N4C(=O)/C=C/c3ccc(O)cc3)[C@H](O)[C@@H](O)[C@@H]2O)O[C@H](CO)[C@@H](O)[C@@H]1O` as the compound, how does the Ratio EC50 [2] read?
**A.** 2

**Q.** What about the EC50 [1] of the same compound?
**A.** 15.3 µM

**Q.** And the Activity [1]?
**A.** Dose-dependent effect

**Q.** Which EC50 [1] does the source give for `O=C(O)[C@@H]1Cc2cc(O)c(O[C@@H]3O[C@H](CO)[C@@H](O)[C@H](O)[C@H]3O)cc2N1C(=O)/C=C/c1ccc(O)cc1` here?
**A.** 35.1 µM

**Q.** What about the Activity [1] of the same compound?
**A.** Dose-dependent effect

**Q.** What does the source list for `COc1cc(/C=C/C(=O)N2c3cc(O[C@@H]4O[C@H](CO)[C@@H](O)[C@H](O)[C@H]4O)c(O)cc3C[C@H]2C(=O)O)ccc1O`?
**A.** EC50 [1]: 35.1 µM; Activity [1]: Dose-dependent effect

**Q.** For `COc1cc(/C=C/C(=O)O[C@H]2[C@H](OC[C@H]3O[C@@H](Oc4cc5c(cc4O)C[C@@H](C(=O)O)N5C(=O)/C=C/c4ccc(O[C@@H]5O[C@H](CO)[C@@H](O)[C@H](O)[C@H]5O)cc4)[C@H](O)[C@@H](O)[C@@H]3O)O[C@H](CO)[C@@H](O)[C@@H]2O)ccc1O`, which EC50 [1] is on record?
**A.** 31.6 µM

**Q.** What about the Activity [1] of the same compound?
**A.** Dose-dependent effect

**Q.** For `COc1cc(/C=C/C(=O)OC[C@H]2O[C@@H](OC[C@H]3O[C@@H](Oc4cc5c(cc4O)C[C@@H](C(=O)O)N5C(=O)/C=C/c4ccc(O)cc4)[C@H](O)[C@@H](O)[C@@H]3O)[C@H](O)[C@@H](O)[C@@H]2O)ccc1O`, which EC50 [1] is on record?
**A.** 35.4 µM

**Q.** What about the Activity [1] of the same compound?
**A.** Dose-dependent effect

**Q.** Which EC50 [1] does the source give for `COc1cc(/C=C/C(=O)N2c3cc(O[C@@H]4O[C@H](CO)[C@@H](O)[C@H](O)[C@H]4O)c(O)cc3C[C@H]2C(=O)O)ccc1O[C@@H]1O[C@H](CO)[C@@H](O)[C@H](O)[C@H]1O` here?
**A.** 34.6 µM

**Q.** And the Activity [1]?
**A.** Dose-dependent effect

**Q.** For `COc1cc(/C=C/C(=O)N2c3cc(O[C@@H]4O[C@H](CO[C@@H]5O[C@H](CO)[C@@H](O)[C@H](O)[C@H]5O)[C@@H](O)[C@H](O)[C@H]4O)c(O)cc3C[C@H]2C(=O)O)ccc1O[C@@H]1O[C@H](CO)[C@@H](O)[C@H](O)[C@H]1O`, which EC50 [1] is on record?
**A.** 40.9 µM

**Q.** What about the Activity [1] of the same compound?
**A.** Dose-dependent effect

**Q.** Which EC50 [1] does the source give for `O=C(O)[C@@H]1Cc2cc(O)c(O[C@@H]3O[C@H](CO[C@@H]4O[C@H](CO)[C@@H](O)[C@H](O)[C@H]4O)[C@@H](O)[C@H](O)[C@H]3O)cc2N1C(=O)/C=C/c1ccc(O[C@@H]2O[C@H](CO)[C@@H](O)[C@H](O)[C@H]2O)cc1` here?
**A.** 43.5 µM

**Q.** What about the Activity [1] of the same compound?
**A.** Dose-dependent effect

**Q.** For `O=C(O)[C@@H]1Cc2cc(O)c(O[C@@H]3O[C@H](CO)[C@@H](O)[C@H](O)[C@H]3O)cc2N1C(=O)/C=C/c1ccc(O[C@@H]2O[C@H](CO)[C@@H](O)[C@H](O)[C@H]2O)cc1`, which EC50 [1] is on record?
**A.** 38.3 µM

**Q.** And the Activity [1]?
**A.** Dose-dependent effect

**Q.** With `COc1cc(/C=C/C(=O)N2c3cc(O[C@@H]4O[C@H](CO[C@@H]5O[C@H](CO)[C@@H](O)[C@H](O)[C@H]5OC(=O)/C=C/c5ccc(O)c(O)c5)[C@@H](O)[C@H](O)[C@H]4O)c(O)cc3C[C@H]2C(=O)O)ccc1O` as the compound, how does the Ratio EC50 [2] read?
**A.** 2

**Q.** What about the EC50 [1] of the same compound?
**A.** 16.1 µM

**Q.** And the Activity [1]?
**A.** Dose-dependent effect

**Q.** For `O=C1O[C@H]([C@@H](O)CO)C(O)=C1O` [ASCORBIC ACID], which EC50 [1] is on record?
**A.** 30.2 µM

**Q.** With `COc1cc(/C=C/C(=O)O[C@H]2[C@H](OC[C@H]3O[C@@H](Oc4cc5c(cc4O)C[C@@H](C(=O)O)N5C(=O)/C=C/c4ccc(O)cc4)[C@H](O)[C@@H](O)[C@@H]3O)O[C@H](CO)[C@@H](O)[C@@H]2O)ccc1O` as the compound, how does the EC50 [1] read?
**A.** 29.1 µM

**Q.** What about the Activity [1] of the same compound?
**A.** Dose-dependent effect
